Folding enthalpy and Tm data for 37 sequences are collected here from the array DNA melting data of Ke et al. (doi:10.1101/2024.01.08.574731).

The nature of series [1]: folding enthalpy; higher = less favourable; fluorescence melt of hairpins on a sequencing array, two-state fit. To be noted: sodium 0.088 M. An outline of the steps: (§1)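 Melting temperature and folding enthalpy were obtained by bootstrapped two-state fitting. Fits used Cy3 fluorescence of library hairpins with annealed Cy3 and quencher oligos on a sequenced MiSeq flow cell, imaged in 50 mM Na-HEPES pH 8.0, 25 mM NaCl in 2.5 °C steps up to 60 °C and normalised to pre-quench Cy3 and control constructs. Four replicates were combined by inverse-variance weighting, and fitted temperatures were raised by 9.35 °C to match UV melts.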

The nature of series [2]: melting temperature; fluorescence melt of hairpins on a sequencing array, two-state fit, raised by 9.35 °C to match UV melts. Conditions: sodium 0.088 M. The essentials:
as §1

GACGCCGGAAACAGCGCC (.(((.(....).))).): the folding enthalpy in series [1] is -17.8 kcal/mol. The Tm in series [2] amounted to 31.8 °C.

As for GATTGCGGAAACGCGATC (((.(((....))).))), the folding enthalpy in series [1] was -30.7 kcal/mol. Besides, the Tm in series [2] came out at 57.5 °C.

With GGAAAAGAAATTTTCC ((((((....)))))), the folding enthalpy in series [1] was -23.4 kcal/mol. Further, in series [2], the Tm is 37.7 °C.

Regarding GCAACTGGAAACAATTGC ((((.((....)).)))), in series [1], the folding enthalpy was -32.8 kcal/mol. Besides, the Tm in series [2] stood at 34.5 °C.

For GATCATTGTAATGATC ((((((....)))))), the folding enthalpy in series [1] was -36 kcal/mol. Besides, the Tm in series [2] came to 50.3 °C.

On to GCTTCCCGAAAGGGTAGC (((.(((....))).))), for which the folding enthalpy in series [1] was -33.9 kcal/mol. The Tm in series [2] was 56.4 °C.

In the case of GATCACTTTTGTGATC ((((((....)))))), the folding enthalpy in series [1] is -43.1 kcal/mol. Moreover, in series [2], the Tm was 59 °C.

As for GACGAGGGAAACCTTGTC (((.(((....))).))), the folding enthalpy in series [1] was -31.4 kcal/mol. Besides, the Tm in series [2] was 48.1 °C.

Turning to GGCTTCGAAAGAAAAGCC ((((((....)))..))), the folding enthalpy in series [1] is -28 kcal/mol. In series [2], the Tm amounted to 46.6 °C.

As to GTTGACGAAAGTCATAAC ((((((....)))..))), the folding enthalpy in series [1] was -12.9 kcal/mol. Besides, the Tm in series [2] was determined as 33.5 °C.

Consider GAAGCCGAAAGGCATTTC ((((((....)))..))), for which the folding enthalpy in series [1] was -6.75 kcal/mol. Also, the Tm in series [2] came to 25.9 °C.

For the sequence GATCAGCAGCCTGATC ((((((....)))))), the folding enthalpy in series [1] is -36.5 kcal/mol. Further, the Tm in series [2] turned out to be 48.7 °C.

Turning to CGCGTTCGGAAACGAGCG (((..(((....)))))), the folding enthalpy in series [1] is -19.6 kcal/mol. Moreover, the Tm in series [2] stood at 48.5 °C.

GATACTGGAAACGGTATC (((((.(....).))))): the folding enthalpy in series [1] was -30.4 kcal/mol. The Tm in series [2] stood at 42.7 °C.

With GGCCGACGAAAGTCTGCC (((.(((....))).))), in series [1], the folding enthalpy is -51.3 kcal/mol. For the same sequence, the Tm in series [2] worked out at 56.2 °C.

For the sequence GCTCCCGGAAACGGGGGC ((.((((....)))).)), the folding enthalpy in series [1] was -26.7 kcal/mol. In addition, the Tm in series [2] was 68.5 °C.

On to GCTTCACCGAAAGGTAGC (((..(((....)))))), for which the folding enthalpy in series [1] is -16.8 kcal/mol. For the same sequence, the Tm in series [2] is 35.3 °C.

GGAGACGAAAGTCTATCC ((((((....)))..))): the folding enthalpy in series [1] was -12.5 kcal/mol. Further, the Tm in series [2] worked out at 32.8 °C.

In the case of GAAACGCGAAAGCGGTTC (((.(((....))).))), the folding enthalpy in series [1] is -27.2 kcal/mol. The Tm in series [2] turned out to be 66.3 °C.

Turning to GTTCACGGAAACGTGAGC (.(((((....))))).), the folding enthalpy in series [1] was -22.2 kcal/mol. For the same sequence, the Tm in series [2] is 52.1 °C.

Turning to GAGTGTGGAAACGCATTC ((.((.(....).)).)), the folding enthalpy in series [1] was -19 kcal/mol. Besides, the Tm in series [2] was 28.5 °C.

On to GATCTCCCTGAGATC ((((((...)))))), for which, in series [1], the folding enthalpy was -34.7 kcal/mol. Moreover, the Tm in series [2] was found to be 55.3 °C.

In the case of GATGCCGGAAACGACATC ((((.((....)).)))), the folding enthalpy in series [1] was -38.3 kcal/mol. In addition, in series [2], the Tm amounted to 48.2 °C.

Regarding GCTCGACGAAAGTCCAGC (((.(((....))).))), the folding enthalpy in series [1] was -24.1 kcal/mol. Moreover, in series [2], the Tm was 44.6 °C.

GTTCCAGGAAACTGGGAC ((.((((....)))).)): the folding enthalpy in series [1] was -27.6 kcal/mol. Moreover, in series [2], the Tm worked out at 49.3 °C.

GTTTGTGGAAACACAAGC (.(((((....))))).): in series [1], the folding enthalpy was -23.1 kcal/mol. For the same sequence, the Tm in series [2] was determined as 45.1 °C.

Consider GATCGGCCGAAAGGCATC (((..(((....)))))), for which the folding enthalpy in series [1] is -6.97 kcal/mol. In addition, the Tm in series [2] turned out to be 26.9 °C.

As to GCCAAGAAATTGGC (((((....))))), the folding enthalpy in series [1] is -21.6 kcal/mol. Also, the Tm in series [2] came out at 52.3 °C.

For the sequence GCGGTCTTCCGC ((((....)))), in series [1], the folding enthalpy is -23.6 kcal/mol. In series [2], the Tm stood at 59.1 °C.

For GATGAGACGAAAGTCATC (((..(((....)))))), in series [1], the folding enthalpy is -13.4 kcal/mol. In addition, the Tm in series [2] came out at 35.9 °C.

Take GATCTGCGATCAGATC ((((((....)))))): in series [1], the folding enthalpy was -33.9 kcal/mol. For the same sequence, the Tm in series [2] came to 47.1 °C.

Turning to GATCACGAGGTGATC ((((((...)))))), the folding enthalpy in series [1] was -33.7 kcal/mol. In series [2], the Tm was determined as 57.8 °C.

Take GCGTGGCTACGC ((((....)))): the folding enthalpy in series [1] was -23.4 kcal/mol. Moreover, the Tm in series [2] is 58.5 °C.

As for GATTCGGGAAACCAAATC ((((.((....)).)))), in series [1], the folding enthalpy is -22.3 kcal/mol. Further, the Tm in series [2] came out at 30.1 °C.

For the sequence GCAACCACGAAAGTGTGC (((..(((....)))))), in series [1], the folding enthalpy was -17.4 kcal/mol. Also, the Tm in series [2] is 41.7 °C.

For the sequence GGTATCGAAAGATGAACC ((((((....)))..))), the folding enthalpy in series [1] is -15.4 kcal/mol. Further, the Tm in series [2] was determined as 27.9 °C.

GTCCCTCGAAAGAGCGAC (((.(((....))).))): in series [1], the folding enthalpy is -26.8 kcal/mol. Besides, the Tm in series [2] is 40.1 °C.
